Test results from PubChem BioAssay.
Active and inactive are the calls of the source.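 The calls were made as follows, unless noted: active = inhibition above 20% together with a positive visual image hit; inconclusive = visual image hit but inhibition not above 20%; inactive = no visual image hit.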

Assays:
[1] = inhibitors of TNFa-induced NFkB p65 translocation, primary screen, imaging, HUVEC, MLSMR starter and 10KST1 sets (AID 438); details: HUVEC TNFa-induced p65 nuclear translocation; cell count: measured here: nuclei count (cytotoxicity indicator), at 2.08 µM; inhibition: at 2 µM, stronger effect = higher value, 0% TNFa-plus-vehicle, 100% no-TNFa wells;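 also: compound added about 3h40 before a 20 min TNFalpha stimulation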;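 as to inhibition: signal is the nuclear over cytoplasmic p65 intensity ratio per well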
[2] = inhibitors of mutant huntingtin aggregation, primary screen, imaging, exon1htt(103Q)mCFP cells, high-content imaging (AID 483;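 active = visual image review flags a hit and inhibition of aggregation exceeds 20%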;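 also: compound exposure lasted 3 days before fixation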;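 as to nuclei count: percent of the per-plate median nuclei count of sample wells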); details: exon1htt(103Q)mCFP cell line, aggregate imaging, at 2 µM; inhibition of aggregation: stronger effect = higher value; nuclei count: measured here: cell count, toxicity
[3] = inhibitors of E-selectin induction by TNFa, primary screen, imaging, HUVEC, immunofluorescence, MLSMR starter and 10KST1 sets (AID 487;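 active = visually confirmed hit in the image check and inhibition above 20%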;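 as to inhibition: signal is fraction of cell area covered by stained E-selectin grains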;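 as to nuclei count: 100% = median nuclei count of all wells on the same plate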); details: HUVEC TNFalpha-induced E-selectin immunofluorescence imaging, at 2 µM; inhibition: stronger effect = higher value; nuclei count: measured here: cell number, toxicity
[4] = molecular target: Voltage-gated potassium channel subunit beta-2 (Rattus norvegicus) (UniProt P62483); test: KvBeta enzyme negative modulators, primary screen, biochemical, NADPH fluorescence (AID 622;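 active = fluorescence slope higher than the sample average by over 3 SD, cut at about -0.22 in these data, passing the limit was not always enough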;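 also: slope of raw intensity against log time taken from 70 to 1610 s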); details: recombinant KvBeta, 4-cyanobenzaldehyde reduction, at 10 µM, stronger effect = higher value
Voltage-gated potassium channel subunit beta-2 (Rattus norvegicus), sequence (P62483 whole entry, looked up): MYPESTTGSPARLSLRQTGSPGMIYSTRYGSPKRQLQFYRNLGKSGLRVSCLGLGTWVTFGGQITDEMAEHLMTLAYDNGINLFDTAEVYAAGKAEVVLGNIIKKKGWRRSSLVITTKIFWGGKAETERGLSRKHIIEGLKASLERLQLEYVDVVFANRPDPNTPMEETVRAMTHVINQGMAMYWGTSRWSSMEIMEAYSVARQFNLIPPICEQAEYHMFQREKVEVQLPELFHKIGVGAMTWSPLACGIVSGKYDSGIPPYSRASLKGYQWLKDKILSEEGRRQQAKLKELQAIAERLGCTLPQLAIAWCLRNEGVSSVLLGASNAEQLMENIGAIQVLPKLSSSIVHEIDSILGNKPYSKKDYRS

[5] = molecular target: Voltage-gated potassium channel subunit beta-2 (Rattus norvegicus) (UniProt P62483); test: KvBeta positive modulators, primary screen, biochemical, NADPH fluorescence (AID 623;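 active = NADPH fluorescence slope more negative than the mean of all samples by about 3 SD, 99.7% confidence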;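 also: fluorescence intensity change per second fitted from 20 to 320 s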); details: Recombinant KvBeta, NADPH fluorescence decrease slope, 10 min; at 10 µM; stronger effect = lower value
[6] = molecular target: Alpha-2C adrenergic receptor (Homo sapiens) (UniProt P18825); test: modulators of alpha2C/GIRK thallium flux, primary screen, cell-based, HEK293 alpha2C/GIRK1/2 (AID 624;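 active = fluorescence slope after compound addition differing from the mean of all screened samples at 99.7% confidence, in either direction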;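 also: slope of fluorescence ratio to pre-addition baseline per second over 15 to 24 s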); details: thallium flux BTC fluorescence, at 10 µM, actives lie on both sides
Alpha-2C adrenergic receptor (Homo sapiens), sequence (P18825 whole entry, looked up): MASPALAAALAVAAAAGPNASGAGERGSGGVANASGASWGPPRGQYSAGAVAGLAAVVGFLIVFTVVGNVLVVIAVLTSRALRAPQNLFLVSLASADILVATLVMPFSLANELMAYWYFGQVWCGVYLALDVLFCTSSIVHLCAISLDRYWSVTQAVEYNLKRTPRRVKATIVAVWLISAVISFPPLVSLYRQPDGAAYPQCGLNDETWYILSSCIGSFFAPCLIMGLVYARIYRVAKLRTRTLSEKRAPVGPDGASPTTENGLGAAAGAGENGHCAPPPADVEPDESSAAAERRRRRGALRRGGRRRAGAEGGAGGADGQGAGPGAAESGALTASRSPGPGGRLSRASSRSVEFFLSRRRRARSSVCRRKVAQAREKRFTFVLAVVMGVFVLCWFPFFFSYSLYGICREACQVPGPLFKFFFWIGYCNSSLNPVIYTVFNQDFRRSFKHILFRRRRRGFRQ

[7] = inhibitors of larval lipid processing in zebrafish, primary screen, whole organism, PED6 fluorescence, gall bladder and intestine (AID 686;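 active = a full or partial loss of lipid-probe fluorescence in the fish gall bladder, intestine or both, judged by eye; inactive = no fluorescence loss, or compound toxic to the fish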;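 also: larvae 5 to 7 days old with five fish per well; signal comes from phospholipase A2 cleavage of quenched PED6 carried via bile; overnight exposure to compound and PED6 before scoring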); details: Zebrafish larvae PED6 lipid processing, fluorescence scoring; screened at 20 µM (by protocol)
Summary of the method: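 Test system – live zebrafish larvae aged 5-7 days, whole organism · Buffer or medium – E3 fish medium · Reagent – quenched phospholipase substrate PED6, 100 nM final, ingested by larvae · Doses – 20 µM single dose · Incubation – overnight compound and PED6 incubation · Technique – visual fluorescence microscopy scoring of gall bladder, gut · Read-out basis – visual per-well fluorescence inhibition score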

[8] = inhibitors of Sendai virus-induced IRF3 signaling, primary screen, TLR/RLR signaling modifier project, cell-based, Sendai virus stimulus, luciferase, 10K MLSCN set (AID 602276;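 active = inhibition at or above 50% at 10 µM; inactive = inhibition below 50%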;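 also: firefly luciferase from ISG56 promoter only with Renilla not read in this screen; 0% = Sendai virus plus DMSO and 100% = medium plus DMSO without virus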); details: HEK293 RL24 IRF3 luciferase reporter, at 10 µM, stronger effect = higher value
[9] = inhibitors of poly I:C-induced TLR3 signaling, primary screen, cell-based, poly I:C stimulus, luciferase, 10K MLSCN set (AID 602277;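 active = inhibition of the reporter signal at or above 50%; inactive = inhibition below 50%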); details: HEK293-TLR3 RL24 IRF3 luciferase reporter, at 10 µM, stronger effect = higher value

| SMILES | cell count [1] | inhibition [1] | inhibition of aggregation [2] | nuclei count [2] | inhibition [3] | nuclei count [3] | fluorescence slope [4] | NADPH fluorescence slope [5] | slope [6] | outcome [7] | inhibition [8] | inhibition [9] |
| --- | --- | --- | --- | --- | --- | --- | --- | --- | --- | --- | --- | --- |
| COC(=O)c1ccc2c(=O)n(NC(C)=O)c(=S)[nH]c2c1 | 627 | 8.7% (inactive) | -5% (inactive) | 108% | -73.1% (inactive) | 114% | -0.367 (inactive) | -6.6e-05 (inactive) | 0.00487 (inactive) | inactive | 2.98% (inactive) | -0.555% (inactive) |
| COc1ccccc1NC(=O)NCc1ccc2c(c1)OCO2 | 361 | -9.8% (inactive) | 25.8% (inactive) | 97% | 37.9% (inactive) | 78.8% | -0.341 (inactive) | -2.6e-05 (inactive) | 0.0055 (inactive) | inactive | 10.7% (inactive) | 17.5% (inactive) |
| C=CCOc1ccc(CN(C)CC(=O)N(CC(C)C)c2c(N)n(CC(C)C)c(=O)[nH]c2=O)cc1 | 492 | 8.3% (inactive) | -8.7% (inactive) | 101% | -77.8% (inactive) | 123% | -0.452 (inactive) | -4.3e-05 (inactive) | 0.00414 (inactive) | inactive | 21.6% (inactive) | 19.4% (inactive) |
| COc1cc(C(=O)NCC(=O)OCC(=O)c2ccc[nH]2)cc(OC)c1OC | 383 | -23% (inactive) | 10.7% (inactive) | 101% | -64.2% (inactive) | 107% | -0.458 (inactive) | -4.1e-05 (inactive) | 0.00501 (inactive) | inactive | 13.9% (inactive) | 16.7% (inactive) |
| Cc1ccc(S(=O)(=O)N2CCCN(S(=O)(=O)C3CCS(=O)(=O)C3)CC2)cc1 (centres undefined) | 455 | 2.4% (inactive) | -22.7% (inactive) | 111% | -102% (inactive) | 129% | -0.366 (inactive) | -4.2e-05 (inactive) | 0.00596 (inactive) | inactive | 12.7% (inactive) | 14% (inactive) |
| O=C(Nc1ccccc1)N(CCCN1CCOCC1)Cc1cc2cc3c(cc2[nH]c1=O)OCCO3 | 390 | 8% (inactive) | 20.1% (inactive) | 70.5% | -24.2% (inactive) | 98.3% | -0.412 (inactive) | -4.1e-05 (inactive) | 0.00525 (inactive) | inactive | -3.35% (inactive) | 8.69% (inactive) |
| CC1(C)CC2CC(C)(CN2S(=O)(=O)c2ccc(N)cc2)C1 (centres undefined) | 613 | -9.2% (inactive) | 30.3% (inactive) | 79.8% | 65.6% (inactive) | 60.2% | -0.374 (inactive) | -6.2e-05 (inactive) | 0.00585 (inactive) | inactive | 10.2% (inactive) | 18.5% (inactive) |
| O=C(NC1CCS(=O)(=O)C1)OC1CCCCC1 (centres undefined) | 419 | -1.2% (inactive) | 2% (inactive) | 111% | -91.7% (inactive) | 105% | -0.468 (inactive) | -5.2e-05 (inactive) | 0.0056 (inactive) | inactive | 10.9% (inactive) | 3.54% (inactive) |
| Cc1cnc(NC(=O)CSc2nnc(-c3ccccc3)n2Cc2ccccc2)s1 | 682 | -5.5% (inactive) | 14.8% (inactive) | 102% | -19.9% (inactive) | 105% | -0.493 (inactive) | 5.3e-05 (inactive) | 0.00426 (inactive) | inactive | -3.73% (inactive) | -7.1% (inactive) |
| CC(=O)Nc1ccc(NC(=O)Cn2cnc3c(cnn3C(C)(C)C)c2=O)cc1 | 586 | -3.3% (inactive) | 8.4% (inactive) | 104% | 0.5% (inactive) | 111% | -0.37 (inactive) | -4e-05 (inactive) | 0.00604 (inactive) | inactive | 2.03% (inactive) | 2.5% (inactive) |
| COc1cc(C(=O)Nc2cc(-c3ccccc3)[nH]n2)cc(OC)c1OC | 456 | -6.3% (inactive) | 15.9% (inactive) | 94.3% | -41% (inactive) | 114% | -0.385 (inactive) | -4.1e-05 (inactive) | 0.00552 (inactive) | inactive | 22.1% (inactive) | 33.8% (inactive) |
| O=C(CCCn1c(=O)[nH]c2ccsc2c1=O)N1CCN(c2ccccn2)CC1 | 665 | -5.2% (inactive) | -1% (inactive) | 97.2% | -13.1% (inactive) | 106% | -0.386 (inactive) | -4.1e-05 (inactive) | 0.00451 (inactive) | inactive | 8.33% (inactive) | 13.1% (inactive) |
| O=C(CN(Cc1ccc(F)cc1)C(=O)c1ccco1)NCc1ccc(F)cc1 | 357 | 6.8% (inactive) | 7% (inactive) | 90.9% | -382% (inactive) | 130% | -0.359 (inactive) | -3.4e-05 (inactive) | 0.00584 (inactive) | inactive | 14.4% (inactive) | 21.2% (inactive) |
| CC(=O)NCCc1ccc(S(=O)(=O)NCc2ccc3c(c2)OCO3)cc1 | 587 | -12.3% (inactive) | -24.8% (inactive) | 89.5% | 35.7% (inactive) | 82.1% | -0.356 (inactive) | -4.4e-05 (inactive) | 0.00549 (inactive) | inactive | 4.45% (inactive) | 2.38% (inactive) |
| COc1ccc(NC(=O)Cn2nnc(-c3ccccc3F)n2)cc1Cl | 602 | -9.3% (inactive) | -0.1% (inactive) | 92.6% | -59.1% (inactive) | 107% | -0.382 (inactive) | 1.8e-05 (inactive) | 0.00543 (inactive) | inactive | 7.23% (inactive) | 38.7% (inactive) |
| Cc1nnc(NC(=O)CCC(=O)N2CCC(C)CC2)s1 | 355 | -2% (inactive) | -13.9% (inactive) | 119% | -84.2% (inactive) | 120% | -0.465 (inactive) | -4.6e-05 (inactive) | 0.0059 (inactive) | inactive | 12.2% (inactive) | 14% (inactive) |
| Cn1c(=O)cc(SCC(=O)NCc2cccnc2)c2ccccc21 | 634 | 2.8% (inactive) | 3.4% (inactive) | 104% | -48.7% (inactive) | 110% | -0.31 (inactive) | -3.9e-05 (inactive) | 0.00505 (inactive) | inactive | 9.23% (inactive) | 9.63% (inactive) |
| COc1ccccc1N(CC(=O)NC1CCCC1)C(=O)c1csnn1 | 723 | -1.7% (inactive) | 10.7% (inactive) | 109% | -49.4% (inactive) | 126% | -0.365 (inactive) | -2.7e-05 (inactive) | 0.00495 (inactive) | inactive | -0.44% (inactive) | 1.68% (inactive) |
| CN(Cc1ccccc1)C(=O)c1cc(-c2ccc(Br)cc2)on1 | 318 | 2.4% (inactive) | 14.9% (inactive) | 107% | 19.7% (inactive) | 110% | -0.399 (inactive) | -3.6e-05 (inactive) | 0.00441 (inactive) | inactive | -49.5% (inactive) | -116% (inactive) |
| CC1CN(C(=O)CSc2ncnc3sccc23)CC(C)O1 (centres undefined) | 356 | -0.9% (inactive) | -13.4% (inactive) | 98.3% | -1.1% (inactive) | 102% | -0.469 (inactive) | -2.6e-05 (inactive) | 0.0052 (inactive) | inactive | 10.7% (inactive) | 11% (inactive) |
| Cc1ccc(S(=O)(=O)NCC(=O)OCC(=O)Nc2ncc(Cl)cc2Cl)cc1 | 412 | -0.4% (inactive) | -19.2% (inactive) | 115% | -42.3% (inactive) | 114% | -0.465 (inactive) | -4.6e-05 (inactive) | 0.00472 (inactive) | inactive | 17.2% (inactive) | 25.7% (inactive) |
| O=C(Nc1cc(C(=O)N2CCCC2)ccc1N1CCCC1)c1ccccc1F | 612 | 2% (inactive) | -12.8% (inactive) | 107% | -93% (inactive) | 95.8% | -0.343 (inactive) | -7.2e-05 (inactive) | 0.00481 (inactive) | inactive | -1.26% (inactive) | -54% (inactive) |
| COC(=O)c1ccc(CSc2nnnn2Cc2ccccc2)cc1 | 341 | 3% (inactive) | -32.1% (inactive) | 108% | -32.4% (inactive) | 104% | -0.322 (inactive) | 3.4e-06 (inactive) | 0.00496 (inactive) | inactive | 9.31% (inactive) | 37.9% (inactive) |
| C=C(C)Cn1c(CCCNC(=O)C(C)(C)C)nc2ccccc21 | 770 | -19.6% (inactive) | -0.5% (inactive) | 106% | 14% (inactive) | 110% | -0.397 (inactive) | -3.4e-05 (inactive) | 0.00533 (inactive) | inactive | 6.04% (inactive) | 98.2% (active) |
| COCCNC(=S)c1ccc(OC)cc1 | 318 | 4.7% (inactive) | 1.2% (inactive) | 121% | -41.9% (inactive) | 123% | -0.362 (inactive) | -7.4e-05 (inactive) | 0.00489 (inactive) | inactive | 4.72% (inactive) | 4.95% (inactive) |
| Cc1cccc(C)c1-n1nnnc1SCSc1nnnn1-c1c(C)cccc1C | 409 | 7.5% (inactive) | -3.2% (inactive) | 101% | -231% (inactive) | 116% | -0.445 (inactive) | -2.4e-07 (inactive) | 0.00806 (inactive) | inactive | 4.69% (inactive) | 15% (inactive) |
| CCc1ccccc1N1C(=O)C2CC(C)=C(C)CC2C1=O (centres undefined) | 500 | 5.5% (inactive) | 18.2% (inactive) | 92.1% | -355% (inactive) | 124% | -0.368 (inactive) | -5.9e-05 (inactive) | 0.00511 (inactive) | inactive | 10.5% (inactive) | 4.14% (inactive) |
